# PGC1a acetyl inh: modulators of PGC1a acetylation | U2OS PGC1a acetylation, AlphaScreen anti-acetyl-lysine; with virally co-expressed GCN5 acetyltransferase | inhibition, % at 15.6 µM | 0.17% of 350,000 active | AID 651687;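 active means every replicate shows inhibition of at least 40%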;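 further: 0% = neutral control wells and 100% = positive control wells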
# SIRT5 block: inhibitors of human sirtuin-5 desuccinylase; Q9NXA8; Purified SirT5, succinyl-peptide AMC, trypsin-coupled fluorescence; inhibition, % at 15 µM; 1.1% of 330,000 active; in the data active means inhibition above about 15%
# Target sequence (Q9NXA8 whole entry, looked up): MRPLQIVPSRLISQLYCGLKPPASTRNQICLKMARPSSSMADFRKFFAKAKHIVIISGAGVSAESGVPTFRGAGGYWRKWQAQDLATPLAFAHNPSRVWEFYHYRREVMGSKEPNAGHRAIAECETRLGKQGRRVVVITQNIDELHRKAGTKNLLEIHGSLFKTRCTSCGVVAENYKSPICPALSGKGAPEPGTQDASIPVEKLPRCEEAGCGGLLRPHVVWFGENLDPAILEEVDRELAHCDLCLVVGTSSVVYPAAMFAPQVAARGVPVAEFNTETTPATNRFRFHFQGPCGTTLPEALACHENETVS
# FN deposit inh: fibronectin deposition inhibition; AH1F fibroblasts, Alexa488-fibronectin deposition fluorescence, overnight; inhibition, % at 12.6 µM; 0.086% of 350,000 active; AID 743247;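 active means mean inhibition across replicates of 30% or more, regardless of how many single replicates reach that level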;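 further: positive control wells lacked labelled fibronectin entirely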
#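 Measured by – fluorescence 485/525 nm · System – AH1F fibroblast monolayer, labelled fibronectin deposition · Amount – 10000 cells per well · Buffer or medium – serum-reduced DMEM (2% serum) · Doses – single dose, pinned · Also added – fluorescent fibronectin at 24 nM final · Schedule – 1 h cell attachment, overnight exposure to compound and label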
# FGF22 binding-1: FGF22 (human) thermal shift binding. Q9HCT0. recombinant FGF22 thermal shift, SYPRO orange fluorescence; percent of sucrose octasulfate shift, DMSO zero. activity (Tm shift, normalised), % at 9.99 µM. 1.5% of 340,000 active. AID 651658;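 active means mean Tm shift, scaled 0 neutral to 100 positive control, at about 1.3% or above, every replicate too, limit read from the data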
# Target sequence (Q9HCT0 whole entry, looked up): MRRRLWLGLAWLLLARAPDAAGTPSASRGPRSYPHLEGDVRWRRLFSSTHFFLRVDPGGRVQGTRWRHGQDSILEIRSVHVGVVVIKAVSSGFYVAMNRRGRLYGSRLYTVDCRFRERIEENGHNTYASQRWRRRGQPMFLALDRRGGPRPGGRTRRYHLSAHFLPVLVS
# ERAP1 inh: ERAP1 (human) enzyme inhibition | Q9NZ08 | recombinant ERAP1, Leu-AMC fluorescence, 60 min | inhibition, % at 10.7 µM | 0.15% of 340,000 active;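 active means mean replicate inhibition of at least 30%, or all replicates individually reaching that 30% level; inactive means mean below 30% and not every replicate reaching it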;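 further: 0% = neutral control wells and 100% = L-leucinethiol positive control wells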
# FGF22 binding-2: FGF22 (human) binding in thermal shift; shares compounds with FGF22 binding-1; AID 720646; 2% of 1,000 active; thermal shift activity, °C (ΔTm) at 38 µM; recombinant FGF22 thermal shift, SYPRO orange fluorescence;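 active means fitted rise in melting shift crosses a set limit at or below the top valid dose tested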
# FGF22 TSA: FGF22 (human) binding by thermal shift; shares compounds with FGF22 binding-1; Thermal shift assay, SYPRO orange, melting temperature shift; Tm shift (activity), % at 38 µM; 50 tested, under 10 active;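 active means compounds whose fitted dose curve of melting temperature shift rises past a set threshold within the tested doses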
# TSA no protein: shows thermal shift signal without protein, FGF22 counter-screen; shares compounds with FGF22 binding-1; compound-only SYPRO orange thermal shift counter-screen, no protein; AC50, µM (doses to about 38 µM); 2% of 1,000 active;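 active means rising signal whose fitted curve reaches the 0.54 level within the top valid dose, showing a melting point, actives reach about 13 µM in these data; inactive means the rest, including activity in the opposite direction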; further: value is where the raw curve crosses a fixed level and not half-maximal
# * marks the source's active call; other numbers are inactive results; i = inactive; nt = no result shown; [ ] = another dose, or the depositor's remark. Most compounds without a hit are left out; they make up all but 2.2% or so of the library.
SMILES,PGC1a acetyl inh,SIRT5 block,FN deposit inh,FGF22 binding-1,ERAP1 inh,FGF22 binding-2,TSA no protein,others
CN1c2ccc(C3=CCCCC3)cc2[C@@H]2[C@@H](CCN2C(=O)NC2CCCCC2)[C@H]1CO,-3.9,nt,-2.4,-0.2,nt,nt,nt,
COc1ccc(S(=O)(=O)Nc2ccc(NC(C)=O)cc2)cc1Cl,3.9,-0.1,-18.5,1.7*,-2.9,-0.005,i,
O=C(NCC[C@@H]1CC[C@@H](NC(=O)Nc2cc(F)ccc2F)[C@@H](CO)O1)Nc1ccc(F)cc1,2.8,-1.8,nt,1.3*,0.0,0.146,i,
OC[C@H]1[C@@H](c2ccc(-c3cccnc3)cc2)[C@@H]2CN(Cc3ccccn3)CCCCN12,-2.8,-2.3,-6.5,1.5*,-2.4,0.023,i,
COc1cc(CCC(=O)OCC(=O)Nc2ccc(C)cc2Br)cc(OC)c1OC,nt,-3.1,0.0,27.8*,-3.4,0.003,i,
CN(C)C(=O)C[C@H]1CC[C@H]2[C@@H](COC[C@H](O)CN2CC2CCCCC2)O1,-6.2,-0.7,2.2,0.0,-1.8,nt,nt,
C[C@H](CO)N1C[C@H](C)[C@H](CN(C)C(=O)Cc2ccccc2)Oc2cc(-c3cncnc3)ccc2S1(=O)=O,-3.8,-3.4,nt,-0.1,2.1,nt,nt,
O=C(NCC1CC1)c1onc(CSc2ccc(F)cc2)c1C(=O)NCC1CC1,-2.9,-4.7,-1.5,37.0*,0.6,-0.124,10.6µM*,
COc1ccc(NC(=O)N(C)C[C@H]2Oc3ccc(NS(=O)(=O)c4ccc(F)cc4)cc3C(=O)N([C@H](C)CO)C[C@H]2C)cc1,-29.0,3.8,0.7,-0.5,4.7,nt,nt,
C[C@@H]1CN([C@H](C)CO)S(=O)(=O)c2ccc(/C=C/c3ccccc3)cc2O[C@H]1CN(C)C(=O)Nc1ccc(F)cc1,-5.9,-2.8,-7.5,-0.8,2.2,nt,nt,
Cc1ccccc1-c1cnc2c(c1)C(=O)N([C@@H](C)CO)C[C@@H](C)[C@@H](CN(C)C(=O)c1ccccc1)O2,6.3,nt,-3.8,0.0,nt,nt,nt,
COc1ccc(CC(=O)NC(C)c2nnc(SCC(=O)Nc3ccccc3)n2C)cc1 (stereo not given),1.0,0.0,-10.0,0.2,-2.7,nt,nt,
O=C1Cc2ccccc2C(=O)N1c1ccccc1,nt,-1.4,18.3,42.4,-3.1,nt,nt,
C[C@H]1CN([C@@H](C)CO)C(=O)CCCn2cc(nn2)CO[C@H]1CN(C)Cc1ccc(Oc2ccccc2)cc1,0.8,-3.6,12.6,0.0,-2.8,nt,nt,
N#C[C@@H]1[C@@H](c2ccc(C3=CCCCC3)cc2)[C@H](CO)N1S(=O)(=O)c1ccccc1,0.6,0.6,-7.2,1.3*,-0.8,-0.2,i,
OC[C@@H]1[C@H](c2ccc(Br)cc2)[C@@H]2CN(Cc3cncnc3)CCCCN12,-1.8,2.6,-5.2,2.4*,-1.1,0.059[42 µM],i,
COc1ccc(S(=O)(=O)N[C@H]2CC[C@H](CC(=O)NCCc3ccncc3)O[C@H]2CO)cc1,9.4,-1.9,nt,0.1,2.2,nt,nt,
Oc1ccc2ccccc2c1C=Nc1ccccc1Br,nt,0.1,5.8,0.2,0.4,nt,nt,
CC(OC(=O)c1ccccc1)C(=O)NCCC1=CCCCC1 (stereo not given),4.3,-2.8,-5.1,1.6*,-0.6,0.119,i,
Cc1nn(C)cc1NC(=O)C[C@H]1CC[C@@H]2[C@@H](COc3ccc(NC(=O)NC(C)C)cc3C(=O)N2C)O1,-2.3,-6.0,-1.4,1.6*,0.6,0.039,i,
Cc1cc(C(=O)Nc2cccc3c2O[C@@H](CN(C)C(=O)NC2CCCCC2)[C@@H](C)CN([C@H](C)CO)C3=O)n(C)n1,4.2,-5.7,19.3,31.9*,0.9,0.009,i,
CCOC(=O)C1(Cc2ccccc2)CCN(Cc2cn(CC(=O)OC)c3ccccc23)CC1,nt,-4.1,-5.2,0.2,-0.8,nt,nt,
Cc1cccc(Cc2cnc(N3C(=N)SC(C)C3=O)s2)c1 (stereo not given),nt,3.5,-0.9,0.2,-2.4,nt,nt,
COc1ccc(NC(=O)Nc2ccc3c(c2)C(=O)N([C@@H](C)CO)C[C@H](C)[C@H](CN(C)Cc2ccc4c(c2)OCO4)OCCCC[C@H](C)O3)cc1,8.6,3.0,nt,0.7,0.8,nt,nt,
COCC(=O)Nc1ccc2c(c1)[C@@H]1C[C@@H](CC(=O)NCc3ccccc3)O[C@H](CO)[C@@H]1O2,9.9,-3.1,-3.6,-0.2,-0.6,nt,nt,
SMILES,PGC1a acetyl inh,SIRT5 block,FN deposit inh,FGF22 binding-1,ERAP1 inh,FGF22 binding-2,TSA no protein,others
O=C(C[C@H]1CC[C@@H]2[C@H](COC[C@H](O)CN2Cc2cc(F)ccc2F)O1)NCc1ccc(F)cc1,4.6,-1.5,-9.5,2.6*,-0.4,0.157[42 µM],i,
CCCSc1nnc(CSc2ncccn2)n1C,32.8,2.9,-1.2,0.2,4.2,nt,nt,
CS(=O)(=O)N1CCCCN2[C@H](CO)[C@H](c3ccc(C#Cc4ccccn4)cc3)[C@@H]2C1,13.7,3.4,nt,1.5*,0.0,0.159[42 µM],i,
O=C(C[C@H]1C[C@@H]2c3cc(NC(=O)NC4CCCC4)ccc3O[C@@H]2[C@H](CO)O1)NC1CCCC1,3.4,-2.7,3.8,1.4*,1.0,-0.147,i,
CN(C)CC(=O)Nc1ccc2c(c1)[C@@H]1C[C@H](CC(=O)N3CCCCC3)O[C@@H](CO)[C@@H]1O2,-0.8,-6.8,nt,0.0,-0.3,nt,nt,
N#C[C@@H]1[C@H](c2ccc(C3=CCCCC3)cc2)[C@H](CO)N1S(=O)(=O)c1ccccc1,-6.3,-2.6,-9.0,-0.3,-3.5,nt,nt,
C[C@@H]1CN([C@@H](C)CO)C(=O)c2cc(NC(=O)Nc3ccccc3)ccc2O[C@@H](C)CCCCO[C@@H]1CN(C)S(=O)(=O)c1cccs1,-2.8,4.9,3.7,-0.2,1.2,nt,nt,
O=C1C2C(C(=O)N1CCc1ccccc1)C1C=CC2C12CC2 (stereo not given),-2.0,0.7,nt,2.5*,-3.3,0.13,i,
COc1ccccc1-c1cccc(-c2nc(C(=O)NCc3ccncc3)cc3c2[C@@H](CCO)N([S@](=O)C(C)(C)C)C3)c1,3.4,1.3,-0.6,23.6*,-0.6,0.107,i,
CC(=O)/C(=N/Nc1ccc(C)cc1)Sc1nnc(CCc2ccccc2)n1-c1ccccc1,nt,-3.7,-10.1,-0.2,-0.7,nt,nt,

# Assay outcomes as filed in PubChem.
